The source of these data is ChEMBL document CHEMBL1132274, “2,7-Disubstituted amidofluorenone derivatives as inhibitors of human telomerase” (J Med Chem, 1999).

Molecules are shown by their SMILES. The source made the active and inactive calls. The rule behind the calls is not given here.

In one experiment the test system is A2780. The experiment is described as follows: Cytotoxicity measured in human ovarian cell line A2780 using sulforhodamine B (SRB) assay. It counts as functional, cell-based. The method in brief:
(§1)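 SRB growth-inhibition assay in human ovarian carcinoma cells: 3000–6000 cells/well attached overnight, then salts (dissolved at 500 μM in water) added in quadruplicate at final 0.05, 0.25, 1, 5 and 25 μM. After 96 h, cells fixed with ice-cold 10% TCA and stained with 0.4% SRB. Mean A540 expressed as % of untreated control; IC50 = concentration giving 50% growth inhibition.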

For a further experiment, the system named is CH1. The experiment is described as follows: Cytotoxicity measured in human ovarian cell line CH1 using sulforhodamine B (SRB) assay. In kind it is functional, cell-based. The method in brief:
as §1
For orientation: In SRB staining, fixed cells bind dye roughly in proportion to their protein.

The test system of a further experiment is SK-OV-3. The experiment is described as follows: Cytotoxicity measured in human ovarian cell line SKOV-3 using sulforhodamine B (SRB) assay. In kind it is functional, cell-based. The method in brief: as §1
The target in experiment [1] is DNA polymerase I, thermostable (Thermus aquaticus) (UniProt P19821). The experiment is described as follows: Inhibitory activity against taq polymerase at 10 uM; No inhibition.
Chain of DNA polymerase I, thermostable (Thermus aquaticus) (P19821 whole entry): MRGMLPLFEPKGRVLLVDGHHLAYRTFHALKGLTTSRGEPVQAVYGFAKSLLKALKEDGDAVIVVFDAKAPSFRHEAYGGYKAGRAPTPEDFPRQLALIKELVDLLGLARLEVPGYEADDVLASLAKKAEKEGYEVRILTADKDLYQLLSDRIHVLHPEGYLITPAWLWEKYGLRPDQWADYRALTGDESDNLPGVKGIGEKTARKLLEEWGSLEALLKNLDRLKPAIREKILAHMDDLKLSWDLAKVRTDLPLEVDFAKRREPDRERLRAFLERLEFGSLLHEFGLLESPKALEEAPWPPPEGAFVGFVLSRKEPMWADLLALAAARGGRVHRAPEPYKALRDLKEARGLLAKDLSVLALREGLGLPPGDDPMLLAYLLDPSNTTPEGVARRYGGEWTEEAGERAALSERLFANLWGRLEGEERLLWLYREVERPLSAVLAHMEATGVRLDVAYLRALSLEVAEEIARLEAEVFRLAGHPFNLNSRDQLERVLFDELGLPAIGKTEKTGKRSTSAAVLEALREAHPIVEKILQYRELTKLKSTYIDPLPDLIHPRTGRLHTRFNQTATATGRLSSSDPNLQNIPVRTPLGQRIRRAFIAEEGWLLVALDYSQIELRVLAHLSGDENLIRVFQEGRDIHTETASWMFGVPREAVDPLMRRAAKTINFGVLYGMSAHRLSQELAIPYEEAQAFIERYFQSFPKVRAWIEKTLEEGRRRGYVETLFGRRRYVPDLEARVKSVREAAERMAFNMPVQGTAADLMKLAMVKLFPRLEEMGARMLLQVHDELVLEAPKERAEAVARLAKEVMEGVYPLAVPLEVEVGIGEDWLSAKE
Experiment [2] shares this target. The experiment is described as follows: Inhibitory activity against taq polymerase at 20 uM; No inhibition.
Experiment [3] shares this target. The experiment is described as follows: Inhibitory activity against taq polymerase at 50 uM; No inhibition.
In experiment [4] the target is Telomerase reverse transcriptase (Homo sapiens, UniProt O14746). The experiment is described as follows: Inhibitory activity against telomerase. The method in brief:
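Modified TRAP with extract from exponentially growing A2780 ovarian carcinoma cells. Telomerase then inactivated at 80 °C for 5 min, CX primer and Taq added, 31 PCR cycles. Products analysed by denaturing PAGE with phosphorimaging/autoradiography, or by filter scintillation counting.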

Experiment [5] deals with DNA polymerase I, thermostable (Thermus aquaticus) (UniProt P19821). The experiment is described as follows: Inhibitory activity against taq polymerase at 50 uM; Slight.

Chain of Telomerase reverse transcriptase (O14746 whole entry): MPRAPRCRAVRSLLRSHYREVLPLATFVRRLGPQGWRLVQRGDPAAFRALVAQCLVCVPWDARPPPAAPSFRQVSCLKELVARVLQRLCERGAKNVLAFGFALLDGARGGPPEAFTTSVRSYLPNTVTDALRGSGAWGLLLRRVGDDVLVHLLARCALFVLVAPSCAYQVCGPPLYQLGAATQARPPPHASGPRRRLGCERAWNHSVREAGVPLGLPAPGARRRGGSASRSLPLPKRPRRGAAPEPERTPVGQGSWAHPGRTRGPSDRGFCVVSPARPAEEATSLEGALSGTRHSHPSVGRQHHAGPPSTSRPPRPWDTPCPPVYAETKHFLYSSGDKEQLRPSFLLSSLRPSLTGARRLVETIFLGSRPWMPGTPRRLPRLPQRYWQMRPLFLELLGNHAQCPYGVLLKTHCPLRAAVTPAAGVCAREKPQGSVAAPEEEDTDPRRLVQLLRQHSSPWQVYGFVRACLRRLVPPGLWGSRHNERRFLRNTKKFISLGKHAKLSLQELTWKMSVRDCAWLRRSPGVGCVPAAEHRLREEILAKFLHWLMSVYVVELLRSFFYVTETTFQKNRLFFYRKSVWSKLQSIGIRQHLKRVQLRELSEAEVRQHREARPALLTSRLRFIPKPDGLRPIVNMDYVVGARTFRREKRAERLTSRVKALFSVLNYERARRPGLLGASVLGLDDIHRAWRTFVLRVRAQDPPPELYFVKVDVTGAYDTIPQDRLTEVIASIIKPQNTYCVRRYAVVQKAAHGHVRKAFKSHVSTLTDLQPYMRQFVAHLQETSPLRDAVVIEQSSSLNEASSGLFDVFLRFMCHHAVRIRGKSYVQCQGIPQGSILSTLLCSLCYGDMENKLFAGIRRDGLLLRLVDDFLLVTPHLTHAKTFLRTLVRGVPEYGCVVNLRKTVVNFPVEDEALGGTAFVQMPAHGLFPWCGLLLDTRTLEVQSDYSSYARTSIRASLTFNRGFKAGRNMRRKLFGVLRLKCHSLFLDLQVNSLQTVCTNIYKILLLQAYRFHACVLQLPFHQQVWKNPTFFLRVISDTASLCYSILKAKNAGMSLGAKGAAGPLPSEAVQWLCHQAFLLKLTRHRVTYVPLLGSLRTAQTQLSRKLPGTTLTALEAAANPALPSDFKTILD

As for `CCN1CCN(CCC(=O)Nc2ccc3c(c2)C(=O)c2cc(NC(=O)CCN4CCN(CC)CC4)ccc2-3)CC1`, the half-inhibitory concentration (IC50) (commonly the concentration that inhibits the measured activity by half) in the experiment with A2780 is > 25 µM; in the experiment on CH1, > 25 µM; in the experiment with SK-OV-3 it was > 25 µM; in experiment [4], 17 µM. For the same molecule, the inhibition entry in experiment [1], in experiment [2] and in experiment [3] was “inactive” throughout.
Take `O=C(CCN1CCCCC1CO)Nc1ccc2c(c1)C(=O)c1cc(NC(=O)CCN3CCCCC3CO)ccc1-2` (configuration not stated): the IC50 in the experiment with A2780 is 13 µM; with CH1 it was 14 µM; with SK-OV-3, 15 µM; in experiment [4], 8 µM. Moreover, the inhibition result in experiment [1], in experiment [2] and in experiment [3] was “inactive” throughout.
On to `C[N+]1(CCC(=O)Nc2ccc3c(c2)C(=O)c2cc(NC(=O)CC[N+]4(C)CCCCC4CO)ccc2-3)CCCCC1CO` (configuration not stated), for which the IC50 with A2780 turned out to be 3.75 µM; in the experiment with CH1 it was 4.2 µM; in the experiment on SK-OV-3, 4.3 µM; in experiment [4], 33 µM. The inhibition entry in experiment [1], in experiment [2] and in experiment [3] was “inactive” each time.
As to `O=C(CCN1CCN(c2ccccn2)CC1)Nc1ccc2c(c1)C(=O)c1cc(NC(=O)CCN3CCN(c4ccccn4)CC3)ccc1-2`, the IC50 in the experiment with A2780 was > 25 µM; in the experiment with CH1, > 25 µM; in the experiment on SK-OV-3, > 25 µM; in experiment [4] it was > 50 µM. For the same molecule, the inhibition entry in experiment [1], in experiment [2] and in experiment [3] was “inactive” each time.
With `O=C(CCN1CCC(O)CC1)Nc1ccc2c(c1)C(=O)c1cc(NC(=O)CCN3CCC(O)CC3)ccc1-2`, the IC50 is > 25 µM with A2780, > 25 µM in the experiment with CH1, > 25 µM in the experiment with SK-OV-3 and 18.5 µM in experiment [4]. Further, the inhibition result in experiment [1], in experiment [2] and in experiment [3] was “inactive” in each case.
In turn, `CCN(CC)CCC(=O)Nc1ccc2c(c1)C(=O)c1cc(NC(=O)CCN(CC)CC)ccc1C2=O` came in with a half-maximal inhibitory concentration (IC50) in the experiment with A2780 of 2.15 µM.
In the case of `CCC1CCCCN1CCC(=O)Nc1ccc2c(c1)C(=O)c1cc(NC(=O)CCN3CCCCC3CC)ccc1-2` (configuration not stated), the half-maximal inhibitory concentration (IC50) with A2780 worked out at 2.2 µM; in the experiment with CH1 it was 2.15 µM; with SK-OV-3 it was 3.15 µM; in experiment [4], 14 µM. The inhibition result in experiment [1], in experiment [2] and in experiment [3] was “inactive” throughout.
With `O=C(CCN1CCN(Cc2ccccc2)CC1)Nc1ccc2c(c1)C(=O)c1cc(NC(=O)CCN3CCN(Cc4ccccc4)CC3)ccc1-2`, the IC50 is > 25 µM with A2780, > 25 µM in the experiment with CH1, > 25 µM in the experiment on SK-OV-3 and > 50 µM in experiment [4]. Besides, the inhibition result in experiment [1], in experiment [2] and in experiment [3] was “inactive” in each case.
Regarding `CCN(CC)CCC(=O)Nc1ccc2c(c1)C(=O)c1cc(NC(=O)CCN(CC)CC)ccc1-2`, the IC50 came out at 14 µM in the experiment with A2780, 8 µM in the experiment with CH1, 9.65 µM in the experiment on SK-OV-3 and 15.5 µM in experiment [4]. Moreover, the inhibition result in experiment [1], in experiment [2] and in experiment [3] was “inactive” throughout.
Consider `CC1CCCCN1CCC(=O)Nc1ccc2c(c1)C(=O)c1cc(NC(=O)CCN3CCCCC3C)ccc1-2` (configuration not stated), for which the concentration for half-maximal inhibition (IC50) amounted to 10.5 µM in the experiment on A2780, 1.8 µM with CH1, 12 µM with SK-OV-3 and 12 µM in experiment [4]. In addition, the inhibition entry in experiment [1], in experiment [2] and in experiment [3] was “inactive” throughout.
With `CC1CCN(CCC(=O)Nc2ccc3c(c2)C(=O)c2cc(NC(=O)CCN4CCC(C)CC4)ccc2-3)CC1`, the 50% inhibitory concentration (IC50) in the experiment with A2780 was 2.2 µM; in the experiment with CH1, > 25 µM; in the experiment with SK-OV-3 it was 7.6 µM; in experiment [4] it was > 20 µM. In addition, the inhibition result in experiment [1], in experiment [2] and in experiment [3] was “inactive” in each case.
On to `C[N+](C)(C)CCC(=O)Nc1ccc2c(c1)C(=O)c1cc(NC(=O)CC[N+](C)(C)C)ccc1-2`, for which the IC50 in the experiment with A2780 was determined as 2.25 µM; in the experiment with CH1, 1.95 µM; in the experiment with SK-OV-3 it was 1.95 µM; in experiment [4] it was 18.5 µM. For the same molecule, the inhibition result in experiment [1], in experiment [2] and in experiment [3] was “inactive” each time.
For `CC1CCCC[N+]1(C)CCC(=O)Nc1ccc2c(c1)C(=O)c1cc(NC(=O)CC[N+]3(C)CCCCC3C)ccc1-2` (configuration not stated), the half-maximal inhibitory concentration (IC50) in the experiment on A2780 was 4.85 µM; in the experiment on CH1, 2.6 µM; in the experiment on SK-OV-3 it was 3.95 µM; in experiment [4], > 20 µM. The inhibition result in experiment [1] and in experiment [2] was “inactive” each time. The inhibition entry in experiment [5] is “Weak inhibition”.
Consider `CC[N+](C)(CC)CCC(=O)Nc1ccc2c(c1)C(=O)c1cc(NC(=O)CC[N+](C)(CC)CC)ccc1-2`, for which the IC50 in the experiment with A2780 was found to be 3.7 µM; in the experiment on CH1 it was 2.45 µM; with SK-OV-3, 2.4 µM; in experiment [4], 25.4 µM. Further, the inhibition result in experiment [1], in experiment [2] and in experiment [3] was “inactive” throughout.
`O=C(CCN1CCCCC1CCO)Nc1ccc2c(c1)C(=O)c1cc(NC(=O)CCN3CCCCC3CCO)ccc1-2` (configuration not stated): the half-maximal inhibitory concentration (IC50) with A2780 was > 25 µM; in the experiment on CH1, 14.5 µM; with SK-OV-3, 20 µM; in experiment [4], 16.5 µM. The inhibition entry in experiment [1], in experiment [2] and in experiment [3] was “inactive” each time.
Turning to `O=C(CCN1CCN(c2ncccn2)CC1)Nc1ccc2c(c1)C(=O)c1cc(NC(=O)CCN3CCN(c4ncccn4)CC3)ccc1-2`, the IC50 in the experiment on A2780 is > 25 µM; in the experiment with CH1, > 25 µM; in the experiment on SK-OV-3, > 25 µM; in experiment [4] it was > 50 µM. The inhibition entry in experiment [1], in experiment [2] and in experiment [3] was “inactive” each time.
Turning to `CCC1CCCC[N+]1(C)CCC(=O)Nc1ccc2c(c1)C(=O)c1cc(NC(=O)CC[N+]3(C)CCCCC3CC)ccc1-2` (configuration not stated), the IC50 in the experiment with A2780 was 2.9 µM; with CH1, 2.35 µM; in the experiment with SK-OV-3, 2.6 µM; in experiment [4], > 20 µM. Also, the inhibition entry in experiment [1] and in experiment [2] was “inactive” throughout. In addition, the inhibition result in experiment [5] was “Weak inhibition”.
Regarding `CN(C)CCC(=O)Nc1ccc2c(c1)C(=O)c1cc(NC(=O)CCN(C)C)ccc1-2`, the concentration for half-maximal inhibition (IC50) with A2780 is 12 µM; in the experiment with CH1, 8.5 µM; in the experiment with SK-OV-3, 8.2 µM; in experiment [4], 16.2 µM. The inhibition result in experiment [1], in experiment [2] and in experiment [3] was “inactive” throughout.
With `O=C(CCN1CCCCC1)Nc1ccc2c(c1)C(=O)c1cc(NC(=O)CCN3CCCCC3)ccc1-2`, the IC50 in the experiment with A2780 was found to be 11 µM; in the experiment with CH1, 7.6 µM; in the experiment on SK-OV-3, 11 µM; in experiment [4] it was 9 µM. Further, the inhibition entry in experiment [1], in experiment [2] and in experiment [3] was “inactive” in each case.
On to `O=C(CCN1CCOCC1)Nc1ccc2c(c1)C(=O)c1cc(NC(=O)CCN3CCOCC3)ccc1-2`, for which the concentration for half-maximal inhibition (IC50) was > 25 µM in the experiment on A2780, > 25 µM with CH1, > 25 µM in the experiment with SK-OV-3 and > 50 µM in experiment [4]. Moreover, the inhibition entry in experiment [1], in experiment [2] and in experiment [3] was “inactive” throughout.
For the molecule `O=C(CCN1CCN(c2ccccc2)CC1)Nc1ccc2c(c1)C(=O)c1cc(NC(=O)CCN3CCN(c4ccccc4)CC3)ccc1-2`, the concentration for half-maximal inhibition (IC50) with A2780 is > 25 µM; in the experiment with CH1 it was > 25 µM; with SK-OV-3 it was > 25 µM; in experiment [4] it was > 50 µM. The inhibition result in experiment [1], in experiment [2] and in experiment [3] was “inactive” throughout.
Consider `C[N+]1(CCC(=O)Nc2ccc3c(c2)C(=O)c2cc(NC(=O)CC[N+]4(C)CCCCC4)ccc2-3)CCCCC1`, for which the half-inhibitory concentration (IC50) with A2780 was found to be 4.3 µM; in the experiment with CH1 it was 5.2 µM; in the experiment on SK-OV-3, 3.9 µM; in experiment [4] it was 21 µM. Moreover, the inhibition result in experiment [1], in experiment [2] and in experiment [3] was “inactive” each time.
As to `CC1CC[N+](C)(CCC(=O)Nc2ccc3c(c2)C(=O)c2cc(NC(=O)CC[N+]4(C)CCC(C)CC4)ccc2-3)CC1` (configuration not stated), the IC50 was 2.5 µM with A2780, > 25 µM in the experiment with CH1, 3.75 µM in the experiment on SK-OV-3 and > 20 µM in experiment [4]. Further, the inhibition result in experiment [1] and in experiment [2] was “inactive” in each case. Besides, the inhibition entry in experiment [5] is “Weak inhibition”.
As for `C[N+]1(CCC(=O)Nc2ccc3c(c2)C(=O)c2cc(NC(=O)CC[N+]4(C)CCOCC4)ccc2-3)CCOCC1`, the concentration for half-maximal inhibition (IC50) with A2780 came out at 2.55 µM; with CH1, 2.15 µM; in the experiment with SK-OV-3 it was 2.45 µM; in experiment [4] it was 27.3 µM. For the same molecule, the inhibition entry in experiment [1], in experiment [2] and in experiment [3] was “inactive” each time.
